Converted amounts (≈) assume the structure as drawn. The source made the active and inactive calls. No cut-off for these calls is given here.
Experiments:
[1] = Kinetic solubility of compound; assay type: physicochemical; conditions: read-out: Kinetic_solubility
In short: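 Kinetic solubility read by charged aerosol detection (CAD).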

[2] = Intrinsic clearance in mouse liver microsomes; assay type: ADME, Microsome
Trypanosoma cruzi [3] = assay: Antitrypanosomal activity against intracellularTrypanosoma cruzi amastigote; assay type: functional, organism-based
In short: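 Intracellular T. cruzi amastigote assay; potency expressed as pEC50 from at least three independent replicates, SD ≤0.2.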

Trypanosoma cruzi [4] = assay: Antitrypanosomal activity against Trypanosoma cruzi infected in mouse assessed as decrease in parasite level at 50 mg/kg twice daily for 5 days cotreated with 1-ABT; assay type: functional, organism-based; conditions: time 5.0 day
In short: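 Acute infection mouse model; drug given twice daily for 5 days from day 14 post-infection, with 1-ABT 50 mg/kg given 30 min before each dose. Vehicle controls dosed b.i.d. at 10 mL/kg. Whole-body bioluminescence imaging, dorsal and ventral, quantified as total flux (p/s). Cyclophosphamide 200 mg/kg i.p. on days 28, 32 and 36 post-infection to detect relapse. Blood sampled on days 1 and 5 (n = 3).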

[5] = Inhibition of Trypanosoma cruzi CYP51

What does the source list for Cc1ccc(S(=O)(=O)Nc2ccc(CN3CCN(C(=O)c4cc(=O)c5ccccc5n4C)CC3)cc2)cc1?
solubility kinetic [1]: 29 µM (≈ 15.4 µg/mL); CLint [2]: > 50 mL/min/g; EC50 (Trypanosoma cruzi [3]): 3.98 µM

Which EC50 (Trypanosoma cruzi [3]) does the source give for Cc1ccc(S(=O)(=O)Nc2ccc(CN3CCN(C(=O)c4cccc(C#N)c4)CC3)cc2)cc1 here?
Its EC50 is 0.398 µM.

For COc1ccc(S(=O)(=O)Nc2ccc(Cn3cc4c(n3)CN(C(=O)c3cccc(Cl)c3)C4)cc2)cc1, which EC50 (Trypanosoma cruzi [3]) is on record?
Its EC50 is 12.6 µM.

Which EC50 (Trypanosoma cruzi [3]) does the source give for Cc1ccc(S(=O)(=O)Nc2ccc(CN3CCN(C(=O)Cc4coc5ccccc45)CC3)cc2)cc1 here?
Its EC50 is 6.31 µM.

Which CLint [2] does the source give for Cc1ccc(S(=O)(=O)Nc2ccc(CN(C)[C@H]3CCN(C(=O)c4cccc(Cl)c4)C3)cc2)cc1 here?
Its CLint is over 50 mL/min/g.

Which CLint [2] does the source give for Cc1ccc(S(=O)(=O)Nc2ccc(CN3CCN(C(=O)c4cccc(Cl)c4)CC3)cc2)cc1 here?
The CLint was over 50 mL/min/g.

What about the Activity (Trypanosoma cruzi [4]) of the same compound?
The Activity was “Active”.

What about the pIC50 [5] of the same compound?
The pIC50 was 4.7.

For Cc1ccc(S(=O)(=O)Nc2ccc(CN(C)[C@@H]3CCN(C(=O)c4cccc(Cl)c4)C3)cc2)cc1, which CLint [2] is on record?
Its CLint is over 50 mL/min/g.

Reference: ChEMBL document CHEMBL5113407, “Identification and development of a series of disubstituted piperazines for the treatment of Chagas disease” (Eur J Med Chem, 2022)
